Compounds with a hit are over-represented: about 3.1% of the library has one in this group of screens.
UHRF1 binding = UHRF1 methylated DNA binding inhibitors, primary screen, counter-screen for MBD2 inhibitor project, biochemical, TR-FRET, human UHRF1, single concentration; 0.75% of 370,000 active; inhibition, % at 4.4 µM; UHRF1 binding to methylated oligo; E3 ubiquitin-protein ligase UHRF1 (Homo sapiens), Q96T88; in the data active = inhibition above about 21%;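 also: UHRF1 SRA domain binding a hemimethylated CpG hairpin DNA probe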
Target sequence (Q96T88 whole entry, looked up, the tested form may be a part): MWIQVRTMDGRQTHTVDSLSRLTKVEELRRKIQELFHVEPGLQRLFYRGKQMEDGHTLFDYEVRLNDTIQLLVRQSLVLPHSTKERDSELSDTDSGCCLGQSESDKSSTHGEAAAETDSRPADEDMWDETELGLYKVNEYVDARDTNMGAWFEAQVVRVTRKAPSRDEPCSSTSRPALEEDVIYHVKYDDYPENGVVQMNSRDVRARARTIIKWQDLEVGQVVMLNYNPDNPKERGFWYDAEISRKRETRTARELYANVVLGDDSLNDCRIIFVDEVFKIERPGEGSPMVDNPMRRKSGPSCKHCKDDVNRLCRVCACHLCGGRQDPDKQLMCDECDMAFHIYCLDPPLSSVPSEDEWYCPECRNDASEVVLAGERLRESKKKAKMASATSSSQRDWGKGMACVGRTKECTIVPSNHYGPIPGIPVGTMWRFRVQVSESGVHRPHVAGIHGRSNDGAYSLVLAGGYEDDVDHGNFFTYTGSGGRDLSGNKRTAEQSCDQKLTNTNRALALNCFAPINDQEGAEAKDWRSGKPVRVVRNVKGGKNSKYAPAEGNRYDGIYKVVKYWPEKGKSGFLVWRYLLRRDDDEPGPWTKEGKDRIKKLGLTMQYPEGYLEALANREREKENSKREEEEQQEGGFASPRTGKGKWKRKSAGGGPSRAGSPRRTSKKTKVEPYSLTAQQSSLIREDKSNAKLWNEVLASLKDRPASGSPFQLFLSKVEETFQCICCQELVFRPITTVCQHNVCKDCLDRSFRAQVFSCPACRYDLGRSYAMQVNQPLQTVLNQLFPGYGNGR
MBD2 DNA inh = inhibitors of MBD2 binding to methylated DNA, primary screen, biochemical, TR-FRET, DNA-binding domain, human; 0.31% of 370,000 active; AID 686964, 2013; inhibition, % at 4.4 µM; Methyl-CpG-binding domain protein 2 (Homo sapiens), Q9UBB5; MBD2 binding to methylated oligonucleotide; in the data active = inhibition above about 13%
rCAG RNA binder = binders of r(CAG) RNA repeats, primary screen, biochemical, fluorescence. inhibition, % at 3 µM. r(CAG) RNA repeat, TO-PRO-1 dye displacement fluorescence. 1.3% of 370,000 active;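 active = inhibition above the plate cutoff, the mean of all test compounds on that plate plus 3 SD, cut at about 35% in these data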;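 also: higher means more dye released from RNA so lower well fluorescence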
ATG4B inhibitor = ATG4B protease inhibitors, primary screen, biochemical, fluorescence, uHTS; Cysteine protease ATG4B (Homo sapiens), Q9Y4P1; ATG4B cleavage of LC3-PLA2, NBD-HPC fluorescence, 1 h; 0.51% of 340,000 active; inhibition, % at 8.33 µM; in the data active = inhibition above about 40%
LEDGF integ inh = blockers of LEDGF/p75-dependent integrase strand transfer – biochemical, TR-FRET, high throughput, primary screen; AID 743269, 2014; TR-FRET IN-LEDGF/p75 DNA integration, Eu/Cy5; inhibition, % at 3.7 µM; 0.64% of 370,000 active; HIV-1 integrase (with human LEDGF/p75);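 active = inhibition above the screen-wide mean plus 3 SD, cut at about 13% in these data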;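 also: signal is the Cy5 over europium emission ratio at 671 and 618 nm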
CSN inh = inhibitors of CSN-mediated cullin deneddylation, primary screen, biochemical, fluorescence polarization, uHTS. Purified CSN, SCF-Nedd8-OG deneddylation. inhibition, % at 12.5 µM. 0.38% of 360,000 active. AID 651999, 2013;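 active = pattern-corrected inhibition above about 35%, with an unprinted fluorescence ratio check between 0.5 and 1.5, limit read from the data, passing the limit was not always enough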
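Detection – fluorescence polarization · System – HEK293T-derived human Csn5 enzyme · Controls – substrate-only high control, full reaction low control · Timing – 90 min, room temperature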
IN multimer up = HIV-1 IN multimer formation enhancers, counter-screen for LEDGF/p75 integration inhibitor project, biochemical, TR-FRET | shares compounds with LEDGF integ inh | AID 1053131, 2014 | 17% of 2,000 active | activation, % at 7.7 µM | TR-FRET HIV-1 integrase multimerization; in the data active = activation above about 8.9%
TRFRET interf = TR-FRET optical interference artefacts, confirmation, artefact control for LEDGF/p75-dependent integration inhibitor project, biochemical, HIV-1 IN multimerization; shares compounds with LEDGF integ inh; TR-FRET optical interference counterscreen; inhibition, % at 7.7 µM; 2,000 tested, under 10 active; AID 1053135, 2014;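 active = inhibition above the mean over all tested compounds plus 3 SD, which no compound reached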
LEDGF integ conf = inhibitors of HIV-1 IN-LEDGF/p75 DNA integration, confirmation, biochemical, TR-FRET. shares compounds with LEDGF integ inh. TR-FRET LEDGF/p75-dependent HIV-1 integration. inhibition, % at 3.7 µM. 36% of 2,000 active. AID 1053136, 2014; in the data active = inhibition above about 14%
Hits are given with their value; 0 = inactive; - = not tested or not shown.

SMILES	UHRF1 binding	MBD2 DNA inh	rCAG RNA binder	ATG4B inhibitor	LEDGF integ inh	CSN inh	IN multimer up	TRFRET interf	LEDGF integ conf
Cc1nnc(NC(=O)CSc2nnc(-c3ccccc3)n2C)s1	0	0	0	0	18	0	0	0	0
CCC[C@H]1[C@@H](OC(=O)NCc2ccc(OC)cc2)CC[C@@]23CCCN2C(=O)CCC[C@@H]13	0	0	-	-	0	-	-	-	-
O=C(CNCc1ccccc1Cl)NCc1ccco1	0	0	0	0	0	0	-	-	-
Fc1cccc(CNC(=S)OC2CCC23CCC(c2ccccc2)CC3)c1 (stereo unspecified)	0	0	0	-	0	-	-	-	-
O=C(Nc1ncc2c(n1)CC(c1ccco1)CC2=O)c1ccco1 (stereo unspecified)	0	0	0	0	13.4	0	0	0	0
CN(C)/C=N/c1ncn(-c2ncc(C(F)(F)F)cc2Cl)n1	0	0	0	0	17.1	0	0	0	0
CCOc1cc(/C=C2\C(=O)N(Cc3ccco3)C(C)=C2C(=O)OC)ccc1O	0	0	0	0	14	0	0	0	0
COc1cc(-c2[nH]nc3c2C(c2ccco2)C(C#N)=C(N)O3)cc(OC)c1OC (stereo unspecified)	0	0	0	0	16	0	0	0	0
COc1ccccc1-c1nnc2sc(COc3ccccc3)nn12	0	0	0	0	28	0	0	0	0
O=C1/C(=C\c2ccco2)SC(=S)N1Cc1ccccc1	0	0	0	0	0	0	-	-	-
COc1ccc(C(C(=O)N(C)C2CCCC2)N(Cc2ccc(F)cc2)C(=O)c2csc3ccc(Cl)cc23)cc1OC (stereo unspecified)	0	0	0	-	0	-	-	-	-
C[C@@H]1CN([C@@H](C)CO)S(=O)(=O)c2ccc(Br)cc2O[C@H]1CN(C)C(=O)C1CCC1	0	0	0	-	0	0	-	-	-
Cc1ccccc1CN1CCCCC(NC(=O)c2ccccc2F)C1=O (stereo unspecified)	0	0	0	-	0	-	-	-	-
COc1ccc(/C=C/C(=O)c2ccc3c(c2)OCO3)cc1OC	0	0	0	0	0	0	-	-	-
CC(C)(C)OC(=O)/C=C/[C@@H](CCCCl)Sc1ccc(C(C)(C)C)cc1	0	0	0	-	0	-	-	-	-
COCCOC(=O)N(C)C[C@@H]1OCCCC[C@H](C)Oc2ccc(NC(=O)Nc3ccccc3)cc2C(=O)N([C@@H](C)CO)C[C@H]1C	0	0	-	-	0	-	-	-	-
Cn1c(SCCc2ccc([N+](=O)[O-])cc2)nccc1=O	0	0	0	0	60	0	0	0	0
O=C1CC(c2ccco2)CC(O)=C1C=Nc1cc(Cl)ccc1Cl (stereo unspecified)	24.4	0	0	0	20.8	0	0	0	21.4
O=C1OC(/C=C/c2ccccc2)=NC/1=C/C=C/c1ccccc1	0	0	0	0	0	0	-	-	-
N#CC1=C2SCN(Cc3ccco3)CN2C(=O)CC1c1cccc2ccccc12 (stereo unspecified)	0	0	37.3	0	54.5	0	0	0	0
Cc1ccc2nc(N3C(=O)C(O)=C(C(=O)c4ccco4)C3c3cccs3)sc2c1 (stereo unspecified)	0	0	0	0	0	0	-	-	-
Nc1ccccc1C(O)(Cc1ccccc1)c1ccccc1 (stereo unspecified)	0	0	0	0	87.2	0	0	0	0

High-throughput results from PubChem.
